PRMT1 inh = PRMT1 methyltransferase inhibitors, primary screen, biochemical, fluorescence polarization | inhibition, % at 2.79 µM | recombinant PRMT1, activity-based probe fluorescence polarization | Protein arginine N-methyltransferase 1 (Homo sapiens), Q99873 | actives 1.3% (n = 370,000) | AID 652257, 2013;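 active = inhibition above about 21% made by adding two undisclosed values, limit read from the data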
SIAE primary = human SIAE inhibitors, primary screen, biochemical, fluorescence polarization, FP-Rh probe, 1536-well HTS | AID 1053197, 2014 | inhibition, % at 9.66 µM | actives 0.69% (n = 370,000) | SIAE FP-Rh probe binding | Sialate O-acetylesterase (Homo sapiens), Q9HAT2;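 active = inhibition above a cutoff: mean of compounds within the control limits plus 3 SD of those, cut at about 17% in these data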
TCR-CD3 inh = inhibitors of human TCR-CD3 interaction, primary screen, biochemical, fluorescence, TAMRA-labeled TCR probe. T-cell receptor (TCR). AID 651800, 2012. inhibition, % at 9.4 µM. actives 0.37% (n = 360,000); in the data active = inhibition above about 19%;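 note: recombinant mutant TCR 2C K166C tagged with TAMRA read by polarization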
ABHD4 inh = ABHD4 inhibitors, primary screen, biochemical, fluorescence polarization, mouse | (Lyso)-N-acylphosphatidylethanolamine lipase (Mus musculus), Q8VD66 | purified mABHD4, FP-Rh probe fluorescence polarization | inhibition, % at 8.92 µM | actives 0.54% (n = 370,000);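 active = inhibition exceeding the mean over every tested compound plus 3 SD, cut at about 30% in these data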
Target sequence (Q8VD66 whole entry, looked up): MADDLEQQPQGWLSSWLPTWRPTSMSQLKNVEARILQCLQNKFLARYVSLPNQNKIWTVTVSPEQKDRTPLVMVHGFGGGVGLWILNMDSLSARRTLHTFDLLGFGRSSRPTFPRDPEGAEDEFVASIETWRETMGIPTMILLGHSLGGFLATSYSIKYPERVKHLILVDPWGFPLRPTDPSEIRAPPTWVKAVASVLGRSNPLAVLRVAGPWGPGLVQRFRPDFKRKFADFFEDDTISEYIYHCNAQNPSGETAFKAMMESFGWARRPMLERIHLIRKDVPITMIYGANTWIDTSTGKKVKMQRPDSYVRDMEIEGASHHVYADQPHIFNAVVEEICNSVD
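assay system = mABHD4 protein | compound dosing = single nominal dose of 8.92 µM, 0.89% DMSO final | read-out basis = percent inhibition of probe binding, normalized to plate controls | schedule = Enzyme–compound pre-incubation 45 min, then probe 60 min, both 25 °C | detection = fluorescence polarization, excitation 525 nm, emission 598 nm, BODIPY TMR filters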
HTRA1 inh = HTRA1 serine protease inhibitors, primary screen, biochemical, fluorescence polarization, HTS | actives 0.5% (n = 340,000) | inhibition, % at 5.96 µM | Q92743 | recombinant HTRA1, FP-rhodamine activity-based probe; in the data active = inhibition above about 36%
HTRA1 inh conf = HTRA1 protease inhibitors, retest, confirmation, biochemical, fluorescence polarization; actives 66% (n = 1,600); shares compounds with HTRA1 inh; recombinant HTRA1, FP-rhodamine activity-based probe; inhibition, % at 5.96 µM;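 active = mean inhibition over three repeats above a set limit taken from the earlier primary screen, cut at about 37% in these data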;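 note: inhibitors block probe binding so polarization drops and inhibition rises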
Large screens that a line does not name were inactive (follow-up assays come after a bar, where shown). Rows were chosen to be rich in hits. Some 2.6% of all compounds tested hit in one or more screens of this group.

CCc1ccc2c(c1)C1(NN=C(c3ccc(C)cc3)S1)C(=O)N2 (stereo unspecified)	HTRA1 inh 37 | HTRA1 inh conf 53
O=c1c(O)c(-c2ccc(O)c(O)c2)oc2cc(O)ccc12	HTRA1 inh 39 | HTRA1 inh conf inactive
Cc1cccc(NC2=Nc3ccccc3N3C2=Nc2c(c(C)nn2-c2ccccc2)C3c2ccc(O)c(O)c2)c1 (stereo unspecified)	HTRA1 inh 55 | HTRA1 inh conf 56
O/C=c1\ccc2cccc3nc(C(F)(F)F)nc1c23	PRMT1 inh 40, HTRA1 inh 43 | HTRA1 inh conf 99
CC(=O)c1ccc(NC(=O)CC2Nc3cccc4cccc(c34)NC2=O)cc1 (stereo unspecified)	HTRA1 inh 57 | HTRA1 inh conf inactive
Cc1cccc[n+]1C1C(c2ccccc2)C(C#N)=C(C(=C=[N-])C#N)NC1(O)C1CC1 (stereo unspecified)	HTRA1 inh 67 (no result: PRMT1 inh, SIAE primary, TCR-CD3 inh, ABHD4 inh) | HTRA1 inh conf 49
Cc1nn(-c2ccccc2)c2c1C(c1ccc(O)c(O)c1)N1C(=N2)C(Nc2ccccc2)=Nc2ccccc21 (stereo unspecified)	HTRA1 inh 50 | HTRA1 inh conf 53
COC(=O)C1=C(C)N(Cc2ccccc2C(F)(F)F)C(=NCc2ccccc2)NC1c1ccc(F)cc1 (stereo unspecified)	none (no result: HTRA1 inh)
Cc1ccccc1N1CC(=O)N(c2ccccc2C)CC1=O	none
Oc1c(Cl)cc(CN2CCOCC2)c2cccnc12	HTRA1 inh 41 | HTRA1 inh conf inactive
CCc1cc(C(=O)Nc2nc(-c3ccccn3)cs2)sc1C	HTRA1 inh 37 | HTRA1 inh conf inactive
COc1ccccc1CNC(=O)N1CCN(c2ccccc2Cl)CC1	none
COc1cc(/C=C/C(=O)NCC(=O)N2CCC(N(C)CCN3CCOCC3)CC2)ccc1OC(C)C	HTRA1 inh 37 | HTRA1 inh conf inactive
c1ccc2c(c1)NCC1CCCN21 (stereo unspecified)	HTRA1 inh 44 | HTRA1 inh conf inactive
N#CC1=C(N)Oc2c(ccc3cccnc23)C1c1ccccc1 (stereo unspecified)	HTRA1 inh 41 | HTRA1 inh conf inactive
COc1ccc(NC(=O)c2cc3ccccc3cc2O)cc1	HTRA1 inh 39 | HTRA1 inh conf inactive
Cc1ccc(NC2=Nc3ccccc3N3C2=Nc2c(c(C)nn2-c2ccccc2)C3c2ccc(O)c(O)c2)cc1 (stereo unspecified)	HTRA1 inh 37 | HTRA1 inh conf 55
Cc1ccc2[nH]c(=O)c(C3C(C#N)=C(N)Oc4c3ccc3cccnc43)cc2c1 (stereo unspecified)	SIAE primary 25, HTRA1 inh 73 | HTRA1 inh conf inactive
Oc1c(CN2CCCCC2)cc(Br)c2cccnc12	HTRA1 inh 71 | HTRA1 inh conf 72
O=C(CSc1ccc(-c2ccc(Cl)cc2)nn1)NC1CCCC1	none
O=C(Oc1c(CN2CCOCC2)cc(Cl)c2cccnc12)c1ccccc1F	HTRA1 inh 41 | HTRA1 inh conf inactive
CS(=O)(=O)c1ccc(Cl)c(NC(=O)c2cccc(Br)c2)c1	none
O=C1CCN(Cc2ccccc2)N1	none
Cc1ccc(C(=O)CSC2=C(C#N)C(c3ccco3)C3=C(CCCC3=O)N2)cc1 (stereo unspecified)	none
CCCCC1=CC2=CC(=O)C(C)(OC(=O)C3CCCC3)C(=O)C2=CO1 (stereo unspecified)	HTRA1 inh 39 | HTRA1 inh conf 44
COc1cc(N2CCC(O)CC2)ccc1Nc1cc(Nc2ccccc2S(=O)(=O)C(C)C)c2cc[nH]c2n1	none (no result: HTRA1 inh)
Cc1c(Cc2ccccc2)c(=O)oc2cc(OCc3nn[nH]n3)ccc12	none
CC1CCN(c2ccc(S(=O)(=O)N3CCC(C)CC3)cc2N)CC1	none
O=C(c1ccncc1)N1CCN(S(=O)(=O)c2ccc(OC(F)(F)F)cc2)CC1	none
CCc1ccc(CNc2ccc(O)cc2)cc1	HTRA1 inh 73 (no result: PRMT1 inh, SIAE primary, TCR-CD3 inh, ABHD4 inh) | HTRA1 inh conf 52
Cc1cc(Cl)ccc1OCCCC(=O)NNC(=O)c1ccccc1O	HTRA1 inh 39 | HTRA1 inh conf 52
NC(=O)C1CCCN(C(=O)CCC(=O)c2cccs2)C1 (stereo unspecified)	none
CC(C)c1ccc2c(c1)C1(NN=C(c3ccccc3)S1)C(=O)N2 (stereo unspecified)	HTRA1 inh 46 | HTRA1 inh conf 66
Cc1cc(C2C(=O)NC(=O)C2=O)c(C)cc1Br (stereo unspecified)	none
C[C@H](CO)N1C[C@H](C)[C@H](CN(C)C(=O)Nc2cccc(F)c2)OCc2cnnn2CCCC1=O	none (no result: HTRA1 inh)
Cc1cnc(CNC(=O)c2csc(COCCO)n2)cn1	none (no result: HTRA1 inh)
Cc1[nH]c(=O)c(C#N)c2c1CCCC2	none
Nc1ccccc1NC1CCCCC1	HTRA1 inh 41 | HTRA1 inh conf 48
CN1CCN(Cc2cc(COCc3ccccc3)c3cccnc3c2O)CC1	HTRA1 inh 50 | HTRA1 inh conf 87
O=C(CSc1nc2ccccc2o1)NCC1CCCO1 (stereo unspecified)	HTRA1 inh 55 | HTRA1 inh conf inactive
O=C(CSc1nnc(CNC(=O)c2ccc(F)cc2)o1)NCC1CCCO1 (stereo unspecified)	none
Cc1ccc(Nc2c(-c3ccccn3)nc3cccc(C)n23)cc1	HTRA1 inh 62 | HTRA1 inh conf 67
COc1cc(CCC(=O)Nc2cc(S(=O)(=O)N3CCOCC3)ccc2OC(C)C)cc(OC)c1OC	none
COc1ccccc1N(CC(=O)Nc1ccc(Br)cc1F)S(=O)(=O)c1cccs1	none
O=C(OCC(=O)N1CCOCC1)c1ccc(Cl)cc1[N+](=O)[O-]	none
CC(C)CNC(=O)C1Nc2ccc(C(F)(F)F)cc2C2C=CCC12 (stereo unspecified)	none
Cc1ccc(Nc2nc(-c3ccc(S(=O)(=O)N4CCCC4)cc3)cs2)cc1C	none (no result: PRMT1 inh, SIAE primary, TCR-CD3 inh, ABHD4 inh)
CC(O)(CS(=O)(=O)Cc1ccccc1)c1ccccc1Cl (stereo unspecified)	none
N#Cc1ccccc1OCC(=O)NCc1ccccc1CN1CCCC1	none
COc1cc(OC)cc(C(=O)Oc2c(CN3CCOCC3)cc(Cl)c3cccnc23)c1	HTRA1 inh 38 | HTRA1 inh conf inactive
COc1ccc(OC)c(/C=N/NC(=O)C(=O)N2CCCCCC2)c1	HTRA1 inh 42 | HTRA1 inh conf inactive
CC(=NNc1nc2ccccc2o1)c1cc2ccccc2cn1	HTRA1 inh 56 | HTRA1 inh conf 70
O=C(Cc1cnn(-c2ccccc2)c1)c1ccc(O)c(O)c1O	PRMT1 inh 39, HTRA1 inh 69 | HTRA1 inh conf 94
